From ChEMBL document CHEMBL1149169 (J Med Chem, 2004) come the findings set out here.

The target of test [1] is T1, Adenosine receptor A1 (Homo sapiens, UniProt P30542).
T1 sequence (P30542 whole entry): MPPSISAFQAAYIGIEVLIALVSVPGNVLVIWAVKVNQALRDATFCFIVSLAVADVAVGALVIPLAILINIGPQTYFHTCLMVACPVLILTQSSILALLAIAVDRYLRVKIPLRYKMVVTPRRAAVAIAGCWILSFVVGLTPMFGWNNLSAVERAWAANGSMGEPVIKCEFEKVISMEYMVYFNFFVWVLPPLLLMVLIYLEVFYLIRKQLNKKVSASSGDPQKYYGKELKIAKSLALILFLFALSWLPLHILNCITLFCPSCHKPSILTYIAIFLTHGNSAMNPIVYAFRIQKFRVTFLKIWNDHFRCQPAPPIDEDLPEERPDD
Kind of test: Binding affinity against adenosine A1 receptor in human cortical membranes using [3H]CHA as radioligand. Type of test: cell membranes.

The next test addresses Adenosine receptor A2a (Homo sapiens, UniProt P29274). The test is described as follows: Binding affinity against adenosine A2 receptor in human striatal membranes using [3H]CGS-21680 as radioligand. Type of test: cell membranes, Striatum, Membrane.
For test [2], the target named is Adenosine receptor A2a (Bos taurus). The test is described as follows: Binding affinity against adenosine A2 receptor in bovine striatal membranes using [3H]-CGS-21,680 as radioligand.
Test [3] has as its target T2, Adenosine receptor A1 (Bos taurus, UniProt P28190).
T2 sequence (P28190 whole entry): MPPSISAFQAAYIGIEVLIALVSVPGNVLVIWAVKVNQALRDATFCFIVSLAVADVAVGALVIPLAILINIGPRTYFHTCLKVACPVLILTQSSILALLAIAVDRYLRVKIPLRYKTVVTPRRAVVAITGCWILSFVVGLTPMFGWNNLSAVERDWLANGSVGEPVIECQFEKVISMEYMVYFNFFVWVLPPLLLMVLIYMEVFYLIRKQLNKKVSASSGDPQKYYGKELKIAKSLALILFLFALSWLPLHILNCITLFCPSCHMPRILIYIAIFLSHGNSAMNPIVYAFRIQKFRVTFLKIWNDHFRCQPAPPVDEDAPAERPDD
Kind of test: Binding affinity against adenosine A1 receptor in bovine cortical membranes using [3H]CHA as radioligand. Type of test: cell membranes. An outline of the steps:
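Bovine cortical membranes; [3H]-CHA at 39 Ci/mmol. Compounds dissolved in DMSO, with solvent blanks run. At least six concentrations spanning 3 orders of magnitude.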

Test [4] is described as follows: Ratio of binding affinity against bovine adenosine A1 to that of A2 receptor.
In test [5] the target is T1, Adenosine receptor A1. Kind of test: Displacement of [3H]DPCPX from adenosine A1 receptor in human brain cortical membranes. Type of test: cell membranes. An outline of the steps: (§1)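 Cortical membranes (0.05–0.1 mg protein) incubated in triplicate at 25 °C for 120 min with about 0.5 nM [3H]-DPCPX (89 Ci/mmol). Buffer: 50 mM Tris/HCl pH 7.7, 1 mM EDTA, 2 mM MgCl2. Nonspecific binding with 10 μM (R)-PIA; GF/C filtration.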

The target of test [6] is T2, Adenosine receptor A1. Kind of test: Displacement of [3H]DPCPX from adenosine A1 receptor in bovine brain cortical membranes. Type of test: cell membranes. The gist of the method:
as §1

Some results are limits rather than exact numbers.

As a reminder, the Ki is the equilibrium dissociation constant of an inhibitor or competing ligand from its target.

Sequence of Adenosine receptor A2a (P29274 whole entry): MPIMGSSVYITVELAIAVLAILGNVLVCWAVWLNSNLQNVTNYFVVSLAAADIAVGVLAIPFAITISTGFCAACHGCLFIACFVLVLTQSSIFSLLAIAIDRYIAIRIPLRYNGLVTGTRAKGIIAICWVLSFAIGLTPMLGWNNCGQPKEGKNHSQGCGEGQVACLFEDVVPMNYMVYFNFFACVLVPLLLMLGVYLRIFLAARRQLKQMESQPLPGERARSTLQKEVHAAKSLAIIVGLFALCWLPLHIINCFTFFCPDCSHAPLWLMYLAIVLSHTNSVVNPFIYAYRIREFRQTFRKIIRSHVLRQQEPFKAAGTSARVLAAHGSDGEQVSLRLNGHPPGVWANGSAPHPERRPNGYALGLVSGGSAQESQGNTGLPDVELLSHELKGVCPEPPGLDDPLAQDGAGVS

`Oc1cc(-c2ccccc2)nc2nc(N3CCNCC3)ccc12`: the Ki (at Adenosine receptor A1 [1]; at Adenosine receptor A2a; in test [2]; at Adenosine receptor A1 [3]) was over 10000 nM throughout.

Molecule `COc1cc(-c2ccccc2)nc2c1ccc(=O)n2C` yielded a Ki at Adenosine receptor A1 [1] of over 10000 nM.

For the molecule `CCOc1ccc2c(OCC)cc(-c3ccccc3)nc2n1`, the Ki on Adenosine receptor A1 [1] was over 10000 nM; at Adenosine receptor A2a, over 10000 nM; in test [2], over 10000 nM; at Adenosine receptor A1 [3], 290 nM. Also, the Ratio in test [4] was over 34.

In the case of `CCOc1ccc2c(O)cc(-c3ccccc3)nc2n1`, the Ki on Adenosine receptor A1 [1] came out at 2600 nM; on Adenosine receptor A2a it was 1500 nM. In addition, the Ratio in test [4] was over 1920.

As for `Oc1cc(-c2ccccc2)nc2nc(F)ccc12`, the values for the Ki on Adenosine receptor A1 [1] and at Adenosine receptor A2a were 1400 nM and 2700 nM, respectively. Further, the Ratio in test [4] is 41.

Regarding `Cc1ccc2c(N(C)C)cc(-c3ccccc3)nc2n1`, the Ki at Adenosine receptor A1 [1] was over 10000 nM.

The molecule `Cc1ccc2c(Oc3ccccc3)cc(-c3ccccc3)nc2n1` showed a Ki on Adenosine receptor A1 [1] of 8800 nM.

As for `CSc1cc(-c2ccccc2)nc2nc(C)ccc12`, the Ki on Adenosine receptor A1 [1] was over 10000 nM; at Adenosine receptor A2a, 210 nM; in test [2], over 10000 nM; on Adenosine receptor A1 [3], 380 nM. In test [4], the Ratio is over 26.

Consider `CCCc1cc(O)c2ccc(N)nc2n1`, for which the Ki stood at 4100 nM at Adenosine receptor A1 [1] and 210 nM on Adenosine receptor A1 [3].

Regarding `Cc1ccc2ccc(-c3ccccc3)nc2n1`, at Adenosine receptor A1 [1], the Ki is over 10000 nM.

In the case of `Cc1ccc2c(O)cc(-c3cccc([N+](=O)[O-])c3)nc2n1`, the Ki is 2200 nM at Adenosine receptor A1 [1] and 15 nM at Adenosine receptor A1 [3].

Regarding `Oc1cc(-c2ccccc2)nc2nc(Oc3ccccc3)ccc12`, the Ki at Adenosine receptor A1 [1] was over 10000 nM.

In the case of `CCCn1c(=O)c2[nH]c(C3CCCC3)nc2n(CCC)c1=O` [1,3-DIPROPYL-8-CYCLOPENTYLXANTHINE [DPCPX]], the Ki on Adenosine receptor A1 [3] was found to be 0.25 nM.

Take `Cc1ccc2c(N=[N+]=[N-])cc(-c3ccccc3)nc2n1`: the Ki on Adenosine receptor A1 [1] is over 10000 nM.

`Nc1ccc2c(O)cc(-c3ccccc3)nc2n1` displayed a Ki on Adenosine receptor A1 [1] of 3400 nM.

In the case of `Cc1ccc2c(O)cc(-c3ccc(N)cc3)nc2n1`, the Ki was found to be 910 nM on Adenosine receptor A1 [1], 110 nM on Adenosine receptor A2a, 500 nM in test [2] and 6.8 nM at Adenosine receptor A1 [3]. Also, the Ratio in test [4] was found to be 73.

Turning to `Cc1ccc2c(O)ccnc2n1`, the Ki was over 10000 nM at Adenosine receptor A1 [1], 1800 nM on Adenosine receptor A2a, over 10000 nM in test [2] and 7000 nM at Adenosine receptor A1 [3]. In test [4], the Ratio was over 1.4.

For the molecule `Oc1cc(-c2ccccc2)nc2nc(N3CCCCC3)ccc12`, the Ki at Adenosine receptor A1 [1] is 7500 nM; at Adenosine receptor A2a, over 10000 nM; in test [2], over 10000 nM; on Adenosine receptor A1 [3], 7.2 nM. The Ratio in test [4] was over 1390.

In the case of `Oc1cc(-c2ccccc2)nc2nc(NC3CCCCC3)ccc12`, the Ki at Adenosine receptor A1 [1] turned out to be 2200 nM; on Adenosine receptor A1 [3], 70 nM.

In turn, `Cc1ccc2c(N3CCNCC3)cc(-c3ccccc3)nc2n1` gave a Ki on Adenosine receptor A1 [1] of over 10000 nM.

As to `CCOc1ccc2c(=O)cc(-c3ccccc3)n(CC)c2n1`, the Ki at Adenosine receptor A1 [1] is 930 nM; on Adenosine receptor A2a, 1400 nM; in test [2], over 10000 nM; on Adenosine receptor A1 [3], 48 nM. For the same molecule, in test [4], the Ratio was found to be 208.

`Cc1ccc2c(NN)cc(-c3ccccc3)nc2n1` came in with a Ki at Adenosine receptor A1 [1] of over 10000 nM.

Molecule `Cc1ccc2c(O)cc(-c3ccc(F)cc3)nc2n1` showed a Ki on Adenosine receptor A1 [1] of 3900 nM.

Consider `Cc1ccc2c(O)cc(-c3ccc([N+](=O)[O-])cc3)nc2n1`, for which the affinity on Adenosine receptor A1 [1], expressed as Ki, was 3100 nM.

For `Cc1ccc2c(S)cc(-c3ccccc3)nc2n1`, the Ki on Adenosine receptor A1 [1] was found to be 2000 nM.

Take `Cc1ccc2c(Cl)cc(-c3ccccc3)nc2n1`: the Ki on Adenosine receptor A1 [1] was over 10000 nM. In addition, in test [4], the Ratio is over 10.

For `CCCc1cc(O)c2ccc(C)nc2n1`, the Ki on Adenosine receptor A1 [1] was found to be 1500 nM; at Adenosine receptor A1 [5], 1450 nM; at Adenosine receptor A1 [6], 61.5 nM; at Adenosine receptor A1 [3], 48 nM.

For the molecule `Cc1ccc2c(N)cc(-c3ccccc3)nc2n1`, the affinity on Adenosine receptor A1 [1], expressed as Ki, was 2000 nM.

On to `Cc1cc(O)c2ccc(N)nc2n1`, for which the Ki at Adenosine receptor A1 [1] was over 10000 nM; on Adenosine receptor A2a, 7500 nM; on Adenosine receptor A1 [5] it was over 10000 nM; on Adenosine receptor A1 [6] it was over 10000 nM; on Adenosine receptor A1 [3], over 10000 nM.

Regarding `Cc1ccc2c(O)cc(-c3ccccc3)nc2n1`, the Ki at Adenosine receptor A1 [1] was found to be 430 nM; at Adenosine receptor A2a, 550 nM. For the same molecule, in test [4], the Ratio worked out at 87.

`Nc1nc2c(cnn2CCc2ccccc2)c2nc(-c3ccco3)nn12` [SCH-58261]: at Adenosine receptor A1 [3], the Ki came out at 357 nM.

`Cc1cc(O)c2ccc(=O)[nH]c2n1`: the Ki (on Adenosine receptor A1 [1]; on Adenosine receptor A2a; in test [2]; on Adenosine receptor A1 [3]) was over 10000 nM each time.

With `CCOc1cc(-c2ccccc2)nc2c1ccc(=O)n2CC`, the Ki on Adenosine receptor A1 [1] was over 10000 nM; on Adenosine receptor A1 [3], 4700 nM.

Take `CCOc1cc(-c2ccccc2)nc2nc(Br)ccc12`: the Ki on Adenosine receptor A1 [1] turned out to be 1000 nM; on Adenosine receptor A1 [3], 50 nM.

Turning to `COc1ccc2c(O)cc(-c3ccccc3)nc2n1`, affinity on Adenosine receptor A1 [1] was put at a Ki of 2000 nM.

Turning to `CCOC(=O)CCN1CCN(c2ccc3c(O)cc(-c4ccccc4)nc3n2)CC1`, the Ki at Adenosine receptor A1 [1] and on Adenosine receptor A1 [3] was over 10000 nM throughout.

`Cc1ccc2c(NC3CCCCC3)cc(-c3ccccc3)nc2n1`: the Ki on Adenosine receptor A1 [1] turned out to be 560 nM; at Adenosine receptor A1 [5] it was 448 nM; at Adenosine receptor A1 [6], 39 nM.

Turning to `Oc1cc(-c2ccccc2)nc2nc(Cl)ccc12`, the results for the Ki on Adenosine receptor A1 [1], on Adenosine receptor A1 [5] and on Adenosine receptor A1 [6] were 300 nM, 670 nM and 1.62 nM, respectively.

On to `CCn1c(-c2ccccc2)cc(=O)c2ccc(C)nc21`, for which the Ki on Adenosine receptor A1 [1] was over 10000 nM.

Turning to `Cc1ccc2c(N)ccnc2n1`, the Ki (on Adenosine receptor A1 [1]; on Adenosine receptor A2a; in test [2]; on Adenosine receptor A1 [3]) was over 10000 nM throughout.

`O=c1ccc2c(O)cc(-c3ccccc3)nc2[nH]1`: the Ki on Adenosine receptor A1 [1] and at Adenosine receptor A1 [5] was over 10000 nM in each case.

On Adenosine receptor A1 [1], `Oc1cc(-c2ccccc2)nc2ncccc12` had a Ki of 1300 nM.

As to `Cn1c(=O)ccc2c(O)cc(-c3ccccc3)nc21`, on Adenosine receptor A1 [1], the Ki is over 10000 nM.

Turning to `Oc1cc(-c2ccccc2)nc2nc(Br)ccc12`, the results for the Ki at Adenosine receptor A1 [1], at Adenosine receptor A1 [5] and on Adenosine receptor A1 [6] were 360 nM, 336 nM and 1.6 nM, respectively.

Regarding `Oc1cc(-c2ccccc2)nc2nc(N3CCOCC3)ccc12`, the Ki at Adenosine receptor A1 [1] was over 10000 nM; at Adenosine receptor A2a, over 10000 nM; in test [2], over 10000 nM; on Adenosine receptor A1 [3] it was 160 nM. Besides, in test [4], the Ratio is over 63.

Take `CC(=O)Nc1ccc(-c2cc(O)c3ccc(C)nc3n2)cc1`: the Ki on Adenosine receptor A1 [1] is 2000 nM; on Adenosine receptor A1 [5], 1460 nM; on Adenosine receptor A1 [6], 1.67 nM; at Adenosine receptor A1 [3], 1 nM.

With `CN(C)c1ccc2c(O)cc(-c3ccccc3)nc2n1`, the Ki came out at 980 nM on Adenosine receptor A1 [1], 1370 nM on Adenosine receptor A1 [5], 6.02 nM at Adenosine receptor A1 [6] and 0.56 nM on Adenosine receptor A1 [3].

For the molecule `COc1cc(-c2ccccc2)nc2nc(C)ccc12`, the Ki on Adenosine receptor A1 [1] is over 10000 nM.

For the molecule `Cc1ccc2c(O)cc(-c3ccccc3F)nc2n1`, the Ki is 490 nM at Adenosine receptor A1 [1] and 40 nM on Adenosine receptor A2a. In addition, in test [4], the Ratio amounted to 43.

`Cc1ccc2c(O)cc(-c3cccc(N)c3)nc2n1`: the Ki on Adenosine receptor A1 [1] worked out at 4000 nM.
